One may read the IC50 as the concentration needed to halve the response being measured.

Structures are written as SMILES. The source made the active and inactive calls. No cut-off for these calls is given here.

The nature of series [1]: Drug concentration in 5XFAD mouse plasma at 75 ppm administered as rodent chow starting from 1.5 months and measured after 5 months. The format is ADME, cell-free. Conditions: route po, time 3.5 months. Put shortly: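 WT or 5xFAD mice were fed PLX3397 in AIN-76A chow at 600 ppm or 75 ppm from 1.5 to 5 months of age. Terminal brain and plasma drug concentrations were determined at study end.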

Series [2] addresses Ephrin type-A receptor 2 (Homo sapiens, UniProt P29317). Nature of the series: Inhibition of EPHA2 (unknown origin).
Series [3] has as its system Mus musculus. The series can be described thus: Effect on APP processing pathway in wildtype mouse assessed as PEN2 protein signal intensity in cortex at 1200 ppm administered as rodent starting from 1.5 months and measured after 7 months (reference value: 47.716 to 128.950 %). The series is classed as functional. Conditions: route po, time 5.5 months, 4015 h.
In series [4] the test system is Mus musculus. The series can be described thus: Antialzheimer activity in 5XFAD mouse assessed as average plaque volume in somatosensory cortex at 1200 ppm administered as rodent chow starting from 1.5 months and measured after 7 months by Thio-S staining based confocal microscopic analysis (reference value: 711.144 to 2878.724 microm3). The series is classed as functional. Conditions: route po, time 5.5 months, 4015 h.

Series [5] deals with G protein-coupled receptor kinase 6 (Homo sapiens, UniProt P43250). Nature of the series: Inhibition of GRK6 (unknown origin).
Chain of G protein-coupled receptor kinase 6 (P43250 whole entry): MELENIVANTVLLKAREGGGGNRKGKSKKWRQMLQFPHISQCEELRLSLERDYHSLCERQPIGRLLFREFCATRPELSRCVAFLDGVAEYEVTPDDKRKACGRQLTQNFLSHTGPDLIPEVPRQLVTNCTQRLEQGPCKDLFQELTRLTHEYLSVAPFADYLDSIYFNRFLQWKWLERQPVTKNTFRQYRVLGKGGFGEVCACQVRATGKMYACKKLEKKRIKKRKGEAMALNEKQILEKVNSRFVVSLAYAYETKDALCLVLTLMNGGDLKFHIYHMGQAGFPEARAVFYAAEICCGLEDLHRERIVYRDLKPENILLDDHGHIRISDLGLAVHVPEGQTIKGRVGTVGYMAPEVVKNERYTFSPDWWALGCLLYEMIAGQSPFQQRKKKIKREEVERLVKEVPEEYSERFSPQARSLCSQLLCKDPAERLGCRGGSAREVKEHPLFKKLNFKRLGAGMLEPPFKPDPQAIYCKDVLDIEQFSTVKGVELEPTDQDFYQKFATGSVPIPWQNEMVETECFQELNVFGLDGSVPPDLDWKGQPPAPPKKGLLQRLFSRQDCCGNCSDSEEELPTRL
Series [6] relates to Mus musculus. The series can be described thus: Effect on APP processing pathway in 5XFAD mouse assessed as C99 protein signal intensity in cortex at 1200 ppm administered as rodent starting from 1.5 months and measured after 7 months (reference value: 49.412 to 179.884 %). The format is functional. Conditions: route po, time 5.5 months, 4015 h.
Series [7] deals with Calcium/calmodulin-dependent protein kinase type II subunit delta (Homo sapiens, UniProt Q13557). The series can be described thus: Inhibition of CAMK2D (unknown origin).
Chain of Calcium/calmodulin-dependent protein kinase type II subunit delta (Q13557 whole entry): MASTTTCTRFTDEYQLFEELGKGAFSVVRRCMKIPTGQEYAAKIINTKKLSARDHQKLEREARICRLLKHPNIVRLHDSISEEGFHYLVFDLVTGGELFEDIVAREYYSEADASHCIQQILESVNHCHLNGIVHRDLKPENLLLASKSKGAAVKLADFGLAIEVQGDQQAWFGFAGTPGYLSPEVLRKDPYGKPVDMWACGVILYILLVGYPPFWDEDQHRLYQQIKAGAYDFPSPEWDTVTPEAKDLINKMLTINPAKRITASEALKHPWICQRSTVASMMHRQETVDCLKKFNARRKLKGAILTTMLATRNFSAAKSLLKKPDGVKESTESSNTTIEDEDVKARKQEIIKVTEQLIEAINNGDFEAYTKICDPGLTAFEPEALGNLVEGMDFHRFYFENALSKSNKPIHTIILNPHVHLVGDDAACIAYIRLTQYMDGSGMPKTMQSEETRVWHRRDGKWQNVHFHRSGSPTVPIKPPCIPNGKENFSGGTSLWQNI
Series [8] deals with Mus musculus. Nature of the series: Effect on APP processing pathway in wildtype mouse assessed as PS1 protein signal intensity in cortex at 1200 ppm administered as rodent starting from 1.5 months and measured after 7 months (reference value: 78.906 to 243.681 %). The series is classed as functional. Conditions: route po, time 5.5 months, 4015 h.
Series [9] relates to Mus musculus. The series can be described thus: Antialzheimer activity in 5XFAD mouse assessed as amyloidbeta42 level in detergent soluble cortex fraction measured per microgram protein at 1200 ppm administered as rodent chow starting from 1.5 months and measured after 4 months by ELISA (reference value: 0 to 0.063 pg). The series is classed as functional. Conditions: route po, time 2.5 months, 1825 h. Put shortly: (§1)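 PLX5622 at 1200 ppm in chow given to 5xFAD mice from 1.5 months to 4 or 7 months of age; cortex and thalamus homogenized in TPER (detergent-soluble), pellets re-homogenized in 70% formic acid and spun 100,000 g, 1 h, 4 °C (insoluble); protein by Bradford/Lowry; Aβ species measured by Meso Scale electrochemiluminescence immunoassay, normalized to protein; n = 7–8 per group at 7 months.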
A general note: In an ELISA, binding on a coated surface is turned into a signal by an enzyme label.

For series [10], the target named is Tyrosine-protein kinase ABL1 (Homo sapiens, UniProt P00519). The series can be described thus: Inhibition of ABL1 (unknown origin).
Series [11] concerns the target RAC-beta serine/threonine-protein kinase (Homo sapiens, UniProt P31751). Nature of the series: Inhibition of AKT2 (unknown origin).
The nature of series [12]: Effect on ccl6 gene expression in wild type mouse cortex at 1200 ppm administered as rodent chow starting from 1.5 months and measured after 7 months by RNA-Seq analysis (reference value: 0.280 to 1.162 RPKM). The format is functional. As to conditions: route po, time 5.5 months, 4015 h.
The target in series [13] is Serine/threonine-protein kinase pim-1 (Homo sapiens, UniProt P11309). Nature of the series: Inhibition of PIM1 (unknown origin).
Chain of Serine/threonine-protein kinase pim-1 (P11309 whole entry): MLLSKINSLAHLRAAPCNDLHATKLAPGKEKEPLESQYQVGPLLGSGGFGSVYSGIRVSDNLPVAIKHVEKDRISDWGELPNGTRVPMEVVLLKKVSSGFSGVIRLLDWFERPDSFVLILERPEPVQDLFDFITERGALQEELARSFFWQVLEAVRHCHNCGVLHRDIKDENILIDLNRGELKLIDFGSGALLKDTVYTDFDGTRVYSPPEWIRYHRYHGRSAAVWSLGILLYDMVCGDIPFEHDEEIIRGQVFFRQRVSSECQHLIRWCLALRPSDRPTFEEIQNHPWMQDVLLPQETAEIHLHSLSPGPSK
In series [14] the test system is Mus musculus. The series can be described thus: Antialzheimer activity in 5XFAD mouse assessed as reduction in myeloid cell numbers in subiculum at 1200 ppm administered as rodent chow starting from 1.5 months and measured after 7 months by immunolabeling based confocal microscopic analysis relative to control. Conditions: route po, time 5.5 months, 4015 h. Also noted: scale not given: the % may be the effect or the level left. The series is classed as functional.

For series [15], the system named is Mus musculus. The series can be described thus: Antialzheimer activity in 5XFAD mouse assessed as amyloidbeta38 level in detergent soluble cortex fraction measured per microgram protein at 1200 ppm administered as rodent chow starting from 1.5 months and measured after 7 months by ELISA (reference value: 0 to 0.014 pg). As to conditions: route po, time 5.5 months, 4015 h. The series is classed as functional. In outline: as §1

For series [16], the system named is Mus musculus. The series can be described thus: Prevention of Fcrls gene upregulation in 5XFAD mouse hippocampus at 1200 ppm administered as rodent chow starting from 1.5 months and measured after 7 months by Nanostring analysis. The format is functional, tissue-based. As to conditions: route po, time 5.5 months.
Series [17] concerns the target Serine/threonine-protein kinase 25 (Homo sapiens, UniProt O00506). The series can be described thus: Inhibition of STK25 (unknown origin).
For series [18], the target named is Tyrosine-protein kinase Lck (Homo sapiens, UniProt P06239). The series can be described thus: Inhibition of LCK (unknown origin).
In series [19] the target is Serine/threonine-protein kinase PLK3 (Homo sapiens, UniProt Q9H4B4). The series can be described thus: Inhibition of PLK3 (unknown origin).
The nature of series [20]: Effect on Kcnq3 gene expression in wildtype mouse hippocampus assessed as percent change in Reads Per kilo base per Million mapped reads at 1200 ppm administered as rodent chow starting from 1.5 months and measured after 7 months by RNA-Seq analysis (reference value: 77.761 to 119.973 %). Conditions: route po, time 5.5 months, 4015 h. The series is classed as functional.

Series [21] has as its target Phosphorylase b kinase gamma catalytic chain, skeletal muscle/heart isoform (Homo sapiens, UniProt Q16816). The series can be described thus: Inhibition of PHKG1 (unknown origin).
Series [22] concerns the target Hepatocyte growth factor receptor (Homo sapiens, UniProt P08581). Nature of the series: Inhibition of MET (unknown origin).
Series [23] deals with Death-associated protein kinase 3 (Homo sapiens, UniProt O43293). Nature of the series: Inhibition of DAPK3 (unknown origin).
Chain of Death-associated protein kinase 3 (O43293 whole entry): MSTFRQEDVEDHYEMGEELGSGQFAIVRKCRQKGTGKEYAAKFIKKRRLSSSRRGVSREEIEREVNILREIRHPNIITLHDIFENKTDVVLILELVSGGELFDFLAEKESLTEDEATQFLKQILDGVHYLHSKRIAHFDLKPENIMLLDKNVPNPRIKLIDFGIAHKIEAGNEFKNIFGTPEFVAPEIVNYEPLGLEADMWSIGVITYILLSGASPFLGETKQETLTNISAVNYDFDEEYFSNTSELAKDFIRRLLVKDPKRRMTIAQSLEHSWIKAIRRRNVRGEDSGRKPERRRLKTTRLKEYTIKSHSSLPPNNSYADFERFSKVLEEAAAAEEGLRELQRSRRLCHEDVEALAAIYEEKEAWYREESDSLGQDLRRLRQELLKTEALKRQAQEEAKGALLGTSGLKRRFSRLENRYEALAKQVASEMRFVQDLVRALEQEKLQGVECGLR
Series [24] relates to Mus musculus. Nature of the series: Antialzheimer activity in 5XFAD mouse assessed as number of Iba positive cells per FOV in microglia at 1200 ppm administered as rodent chow for 5 days by DAPI staining based immunolabeling analysis (reference value: 119 to 154). The series is classed as functional. As to conditions: route po, time 5 day.
Series [25] addresses Ribosomal protein S6 kinase alpha-4 (Homo sapiens, UniProt O75676). Nature of the series: Inhibition of RPS6KA4 (unknown origin).
Series [26] can be described thus: Drug concentration in 5XFAD mouse brain at 1200 ppm administered as rodent chow for 10 to 24 weeks. The series is classed as ADME, tissue-based. Conditions: in vivo, po, time 10-24 weeks, read-out: Ct. In outline:
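WT or 5xFAD mice were started at 1.5 months of age on PLX5622 formulated at 1200 ppm in AIN-76A chow, with control chow as comparison. Feeding ran for 10 or 24 weeks. Terminal plasma and brain drug levels were then measured. Groups were sex-balanced and compared by two-tailed independent t-test.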

Series [27] deals with Mus musculus. Nature of the series: Antialzheimer activity in 5XFAD mouse assessed as number of Iba positive cells per FOV in somatosensory cortex at 1200 ppm administered as rodent chow starting from 1.5 months and measured after 4 months (reference value: 192 to 604). The series is classed as functional. As to conditions: route po, time 2.5 months, 1825 h.
The target in series [28] is AMPK alpha2/beta1/gamma1 (Homo sapiens, UniProt P54619+P54646+Q9Y478). The series can be described thus: Inhibition of AMPK_A2/B1/G1 (unknown origin). The series is classed as protein-complex assay.
Chain of AMPK alpha2/beta1/gamma1 (P54646 whole entry): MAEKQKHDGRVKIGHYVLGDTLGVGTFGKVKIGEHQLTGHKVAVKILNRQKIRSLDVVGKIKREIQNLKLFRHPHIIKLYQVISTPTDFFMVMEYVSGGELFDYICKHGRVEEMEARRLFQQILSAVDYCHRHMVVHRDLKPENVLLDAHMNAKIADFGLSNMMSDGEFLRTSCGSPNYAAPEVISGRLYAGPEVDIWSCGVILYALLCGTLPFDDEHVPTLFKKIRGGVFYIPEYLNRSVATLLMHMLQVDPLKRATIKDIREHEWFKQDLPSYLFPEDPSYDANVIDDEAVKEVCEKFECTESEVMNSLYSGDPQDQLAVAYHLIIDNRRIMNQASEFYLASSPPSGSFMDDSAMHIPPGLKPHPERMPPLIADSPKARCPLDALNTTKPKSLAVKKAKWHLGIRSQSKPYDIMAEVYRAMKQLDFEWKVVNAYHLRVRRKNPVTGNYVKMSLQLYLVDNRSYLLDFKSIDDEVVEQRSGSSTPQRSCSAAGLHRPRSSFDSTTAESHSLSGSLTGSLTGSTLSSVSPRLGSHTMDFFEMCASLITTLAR
Chain of AMPK alpha2/beta1/gamma1 (P54619 whole entry): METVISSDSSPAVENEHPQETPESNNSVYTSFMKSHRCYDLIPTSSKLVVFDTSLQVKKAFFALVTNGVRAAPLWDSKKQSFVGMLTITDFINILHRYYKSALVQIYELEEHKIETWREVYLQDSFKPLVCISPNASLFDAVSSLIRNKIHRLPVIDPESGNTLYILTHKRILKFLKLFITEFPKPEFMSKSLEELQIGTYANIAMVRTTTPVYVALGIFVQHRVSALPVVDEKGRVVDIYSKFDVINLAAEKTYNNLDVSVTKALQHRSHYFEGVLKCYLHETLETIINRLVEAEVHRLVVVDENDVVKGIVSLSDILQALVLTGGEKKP
Chain of AMPK alpha2/beta1/gamma1 (Q9Y478 whole entry): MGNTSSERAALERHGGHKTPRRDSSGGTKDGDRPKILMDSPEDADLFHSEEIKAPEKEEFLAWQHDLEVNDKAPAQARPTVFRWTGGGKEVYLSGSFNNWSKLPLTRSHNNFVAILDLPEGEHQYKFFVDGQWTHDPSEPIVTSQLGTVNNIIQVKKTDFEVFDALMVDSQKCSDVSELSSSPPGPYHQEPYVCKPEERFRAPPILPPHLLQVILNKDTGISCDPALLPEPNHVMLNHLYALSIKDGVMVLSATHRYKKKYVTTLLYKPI
The subject of series [29] is Mus musculus. Nature of the series: Antialzheimer activity in 5XFAD mouse assessed as time to locate platform at 1200 ppm administered as rodent chow for 10 to 24 weeks by Morris water maze test (reference value: 6.5 to 60 sec). The format is functional. Conditions: route po, time 10-24 weeks. Put shortly:
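Morris water maze: a circular pool was filled with opaque water (white paint added), and mice were given four trials per acquisition day. Twenty-four hours after the last acquisition day, the platform was removed for a 60 s probe trial. Mice had been on 1200 ppm PLX5622 or control chow for 10 or 24 weeks from 1.5 months of age.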

Chain of Phosphorylase b kinase gamma catalytic chain, skeletal muscle/heart isoform (Q16816 whole entry, canonical isoform): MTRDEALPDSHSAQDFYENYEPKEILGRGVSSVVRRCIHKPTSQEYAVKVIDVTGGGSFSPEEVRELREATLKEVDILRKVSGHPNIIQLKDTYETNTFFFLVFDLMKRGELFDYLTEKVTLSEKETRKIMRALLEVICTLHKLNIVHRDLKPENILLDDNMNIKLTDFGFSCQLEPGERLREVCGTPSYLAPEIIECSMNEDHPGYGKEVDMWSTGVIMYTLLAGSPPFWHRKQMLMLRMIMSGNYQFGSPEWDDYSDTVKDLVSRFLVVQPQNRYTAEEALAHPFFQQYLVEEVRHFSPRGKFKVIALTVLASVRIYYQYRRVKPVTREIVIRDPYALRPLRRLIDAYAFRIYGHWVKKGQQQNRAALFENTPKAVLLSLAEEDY
Chain of Ephrin type-A receptor 2 (P29317 whole entry): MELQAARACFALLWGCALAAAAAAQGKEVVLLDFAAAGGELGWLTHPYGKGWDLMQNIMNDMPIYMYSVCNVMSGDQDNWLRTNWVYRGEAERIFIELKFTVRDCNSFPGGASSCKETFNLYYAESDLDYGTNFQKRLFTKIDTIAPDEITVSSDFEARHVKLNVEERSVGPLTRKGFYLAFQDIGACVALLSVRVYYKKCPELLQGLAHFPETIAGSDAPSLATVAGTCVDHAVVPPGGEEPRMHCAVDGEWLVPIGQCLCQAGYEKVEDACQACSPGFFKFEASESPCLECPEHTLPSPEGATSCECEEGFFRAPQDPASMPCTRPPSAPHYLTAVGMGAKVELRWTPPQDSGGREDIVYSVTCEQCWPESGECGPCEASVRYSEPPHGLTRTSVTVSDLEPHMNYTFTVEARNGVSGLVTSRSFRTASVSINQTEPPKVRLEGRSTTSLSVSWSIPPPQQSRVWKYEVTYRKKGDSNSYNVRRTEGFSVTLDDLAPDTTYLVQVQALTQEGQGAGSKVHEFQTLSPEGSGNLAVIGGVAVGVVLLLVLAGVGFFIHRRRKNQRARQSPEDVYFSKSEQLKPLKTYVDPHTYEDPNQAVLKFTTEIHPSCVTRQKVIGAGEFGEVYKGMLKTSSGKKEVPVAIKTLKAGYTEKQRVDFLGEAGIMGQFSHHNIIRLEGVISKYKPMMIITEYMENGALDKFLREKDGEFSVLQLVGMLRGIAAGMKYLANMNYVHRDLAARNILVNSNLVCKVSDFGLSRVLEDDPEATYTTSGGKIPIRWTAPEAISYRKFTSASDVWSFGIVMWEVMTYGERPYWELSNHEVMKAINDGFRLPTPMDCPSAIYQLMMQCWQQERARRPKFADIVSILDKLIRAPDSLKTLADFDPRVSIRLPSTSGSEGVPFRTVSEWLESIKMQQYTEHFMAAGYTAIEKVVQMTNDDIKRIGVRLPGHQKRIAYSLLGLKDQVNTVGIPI
Chain of RAC-beta serine/threonine-protein kinase (P31751 whole entry): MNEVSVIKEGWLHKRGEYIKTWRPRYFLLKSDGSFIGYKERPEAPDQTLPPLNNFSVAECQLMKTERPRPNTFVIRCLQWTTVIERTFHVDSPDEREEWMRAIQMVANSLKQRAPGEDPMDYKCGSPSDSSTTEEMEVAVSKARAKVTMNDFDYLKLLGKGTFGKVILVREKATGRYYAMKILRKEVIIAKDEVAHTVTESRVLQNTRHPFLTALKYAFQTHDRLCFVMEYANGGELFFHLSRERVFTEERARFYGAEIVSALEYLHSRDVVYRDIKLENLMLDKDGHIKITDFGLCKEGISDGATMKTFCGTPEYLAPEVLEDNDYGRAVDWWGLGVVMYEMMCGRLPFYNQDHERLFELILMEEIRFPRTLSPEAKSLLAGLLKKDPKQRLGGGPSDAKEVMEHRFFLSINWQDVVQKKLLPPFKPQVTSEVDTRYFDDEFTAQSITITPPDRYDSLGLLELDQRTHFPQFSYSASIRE

Compound `FC(F)(F)c1ccc(CNc2ccc(Cc3c[nH]c4ncc(Cl)cc34)cn2)cn1` [PEXIDARTINIB] returned a concentration at 2555 h in series [1] of 15 µM.
`COc1ncc(F)cc1CNc1ccc(Cc2c[nH]c3ncc(C)cc23)c(F)n1` [PLX-5622]: the IC50 in [2], in series [5], in [7], in series [10], in [11] and in series [13] was more than 1000 nM throughout. Besides, the IC50 in series [17], in series [18], in series [19], in series [21], in [22] and in [23] was more than 1000 nM each time. For the same compound, the half-maximal inhibitory concentration (IC50) in series [25] and in series [28] was more than 1000 nM each time. In addition, the Activity in series [3] is 9.039%; in series [4], 66.975 um3; in series [6] it was 75.956%; in series [8], 99.34%; in series [9] it was 0.006 pg; in [12] it was 0 RPKM. Also, the Activity in [14] was 77%; in series [15], 0 pg; in series [20], 52.407%; in [24], 1; in [27], 0. In series [16], the result was Active. Further, in series [26], the concentration was found to be 3.47 µM. Also, the Time in [29] is given as 9.2 s.

Values taken from ChEMBL document CHEMBL5649170, “Sustained microglial depletion with CSF1R inhibitor impairs parenchymal plaque development in an Alzheimer's disease model” (Nat Commun, 2019).
